Data: the RNAGym collection of RNA variant scans (doi:10.1126/science.aae0568)
This sample holds only a part of the variants without activity.

B1: tRNA (parent)
chain: GUUCCGUUGGCGUAAUGGUAACGCGUCUCCCUCCUAAGGAGAAGACUGCGGGUUCGAGUCCCGUACGGAACG

Variants of: B1
Assay: yeast fitness relative to wild type (ratio to wild type); higher = fitter; tRNA-Arg(CCU), competitive growth, 37 C, YPD
Outline: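 Variants of the tRNA-Arg(CCU) gene, chemically synthesised with a 3% per-site mutation rate at 69 sites, were placed at the native genomic locus in Saccharomyces cerevisiae. The pooled strains were competed in YPD at 37°C for 24 hours in six parallel replicates. Gene amplicons from the start population and from each end population were read by 100-nucleotide paired-end sequencing. Darwinian fitness relative to wild type came from changes in genotype frequencies; genotypes needed ≥ 100 starting reads, and estimates < 0.5 were set to 0.5.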
With A43C C49A C66A the yeast fitness was no more than 0.5.
Variant A43C C49U C55G has a yeast fitness of 0.519.
A43C C49U C55G C61U showed a yeast fitness of 0.556.
Work on A43C C49U C62G yielded a yeast fitness of 0.561.
For A43C C49U C66U, the yeast fitness was 0.718.
In the case of A43C C55U G67C, the yeast fitness is reported as 0.556.
A43C C60A showed a yeast fitness of 0.591.
Work on A43C C60G yielded a yeast fitness of 0.953.
With A43C C60G G67A the yeast fitness was no more than 0.5.
For A43C C62A, the yeast fitness was 0.874.
In the case of A43C C66A, the yeast fitness is reported as 0.699.
A43C C66G showed a yeast fitness of 0.603.
Work on A43C G44C C55G C62U yielded a yeast fitness of 0.661.
Variant A43C G48A has a yeast fitness of 1.06.
For A43C G48A A70C, the yeast fitness was 1.13.
Variant A43C G48C A57G has a yeast fitness of 0.817.
For A43C G50A, the yeast fitness was 0.803.
Work on A43C G50C yielded a yeast fitness of 0.593.
A43C G50C A70U showed a yeast fitness of 0.574.
With A43C G51A the yeast fitness was 0.809.
Variant A43C G51C has a yeast fitness of 0.587.
For A43C G52C, the yeast fitness was 0.74.
With A43C G58C the yeast fitness was 1.03.
A43C G63A A65C gave a yeast fitness of 0.701.
For A43C G63C G67A, the yeast fitness was no more than 0.5.
A43C G68A showed a yeast fitness of 0.922.
With A43C U47A G58C U64C the yeast fitness was no more than 0.5.
Work on A43C U47C yielded a yeast fitness of 1.07.
Variant A43C U53A U54C has a yeast fitness of 0.583.
Work on A43C U53C C66U A70C yielded a yeast fitness of no more than 0.5.
For A43C U54A A57G, the yeast fitness was no more than 0.5.
A43C U64C showed a yeast fitness of 0.997.
Variant A43G has a yeast fitness of 0.991.
For A43G A45C, the yeast fitness was 0.901.
A43G A45C C49G showed a yeast fitness of 0.532.
Work on A43G A45G yielded a yeast fitness of 0.745.
Work on A43G A45U yielded a yeast fitness of 1.01.
Variant A43G A45U A69U has a yeast fitness of 0.771.
With A43G A45U C46U A70U the yeast fitness was no more than 0.5.
With A43G A45U G48A the yeast fitness was 0.658.
In the case of A43G A45U G67U, the yeast fitness is reported as 0.682.
Variant A43G A45U U47C G63A has a yeast fitness of no more than 0.5.
Variant A43G A57C C60G has a yeast fitness of no more than 0.5.
With A43G A57C G58A A65U the yeast fitness was no more than 0.5.
Work on A43G A57U yielded a yeast fitness of 0.623.
A43G A57U G58A showed a yeast fitness of 0.531.
For A43G A65G, the yeast fitness was 1.08.
For A43G A65U, the yeast fitness was 0.899.
Work on A43G A69U yielded a yeast fitness of 1.04.
With A43G C46G U53C G56C the yeast fitness was no more than 0.5.
Variant A43G C46U A70G has a yeast fitness of 1.04.
With A43G C46U C60G G68U the yeast fitness was 0.567.
Work on A43G C49A yielded a yeast fitness of 0.574.
A43G C49G showed a yeast fitness of 0.732.
For A43G C49U A57C A65U, the yeast fitness was no more than 0.5.
For A43G C49U A69C, the yeast fitness was 0.6.
In the case of A43G C55A A69U, the yeast fitness is reported as 0.633.
With A43G C55G the yeast fitness was 0.684.
Variant A43G C55U C61A has a yeast fitness of no more than 0.5.
For A43G C60U A65G, the yeast fitness was 0.535.
Work on A43G C60U C62U yielded a yeast fitness of 0.536.
With A43G C60U C62U G67A A70C the yeast fitness was 0.576.
For A43G C61A, the yeast fitness was 0.616.
A43G C61G C62U showed a yeast fitness of no more than 0.5.
A43G C62A showed a yeast fitness of 0.72.
In the case of A43G C62G, the yeast fitness is reported as 0.752.
In the case of A43G C62U, the yeast fitness is reported as 0.877.
In the case of A43G C66A, the yeast fitness is reported as 0.791.
Variant A43G C66U G68A has a yeast fitness of 0.585.
Work on A43G G44A C46A yielded a yeast fitness of 0.976.
In the case of A43G G44A C46A G67A, the yeast fitness is reported as 0.59.
Variant A43G G44C C66U has a yeast fitness of 0.57.
With A43G G48A the yeast fitness was 0.933.
For A43G G48A G50A G51A C62U, the yeast fitness was no more than 0.5.
Variant A43G G48C C66G has a yeast fitness of no more than 0.5.
For A43G G50A, the yeast fitness was 0.864.
For A43G G50A G51A, the yeast fitness was no more than 0.5.
Work on A43G G50A G51A C62U yielded a yeast fitness of no more than 0.5.
Variant A43G G50C U59C has a yeast fitness of no more than 0.5.
Variant A43G G51A has a yeast fitness of 0.853.
With A43G G51A C55G C60U the yeast fitness was no more than 0.5.
A43G G51A C61U C62G showed a yeast fitness of no more than 0.5.
Work on A43G G51A G58A yielded a yeast fitness of 0.58.
A43G G51C A69U showed a yeast fitness of no more than 0.5.
In the case of A43G G52A A69U A70C, the yeast fitness is reported as no more than 0.5.
A43G G52C gave a yeast fitness of 0.643.
A43G G52C C55A C61A gave a yeast fitness of no more than 0.5.
A43G G52C U53C G63C showed a yeast fitness of 0.604.
For A43G G56C, the yeast fitness was 0.766.
In the case of A43G G58A, the yeast fitness is reported as 0.969.
In the case of A43G G58A C61G, the yeast fitness is reported as no more than 0.5.
In the case of A43G G63A A69U, the yeast fitness is reported as 0.812.
Variant A43G G63C G68A has a yeast fitness of no more than 0.5.
A43G G67A showed a yeast fitness of 0.864.
Variant A43G G67U has a yeast fitness of 0.85.
Variant A43G G68C has a yeast fitness of 0.712.
In the case of A43G U47G C55G, the yeast fitness is reported as 0.636.
Work on A43G U53A yielded a yeast fitness of 0.657.
A43G U53A U54C gave a yeast fitness of no more than 0.5.
A43G U53C C55U C62U gave a yeast fitness of no more than 0.5.
A43G U59A gave a yeast fitness of 0.797.
In the case of A43G U64A, the yeast fitness is reported as 0.77.
For A43G U64C, the yeast fitness was 0.923.
Variant A43G U64G C66U has a yeast fitness of 0.544.
A43U showed a yeast fitness of 0.988.
For A43U A45C, the yeast fitness was 0.837.
For A43U A45C G67C, the yeast fitness was no more than 0.5.
In the case of A43U A45U A57C C66U, the yeast fitness is reported as no more than 0.5.
In the case of A43U A57G, the yeast fitness is reported as 1.01.
With A43U A57U the yeast fitness was 0.761.
A43U A65C showed a yeast fitness of 0.952.
With A43U A65C A69C the yeast fitness was no more than 0.5.
Variant A43U A65C G68U has a yeast fitness of 0.527.
Work on A43U A65U yielded a yeast fitness of 0.883.
With A43U A69C the yeast fitness was 0.986.
For A43U A69C A70C, the yeast fitness was 0.601.
Variant A43U A69G has a yeast fitness of 0.886.
Variant A43U A70C has a yeast fitness of 0.898.
With A43U A70G the yeast fitness was 0.937.
In the case of A43U C46A A65C A70U, the yeast fitness is reported as no more than 0.5.
In the case of A43U C46A G48C, the yeast fitness is reported as 0.631.
For A43U C46A G63A, the yeast fitness was 0.689.
With A43U C46G A57G U64A A70G the yeast fitness was no more than 0.5.
Variant A43U C46U has a yeast fitness of 0.952.
A43U C46U A69U gave a yeast fitness of 0.807.
Variant A43U C46U C49U has a yeast fitness of 0.731.
Variant A43U C49A C66U A70U has a yeast fitness of 0.529.
A43U C49G gave a yeast fitness of 0.727.
With A43U C49G G63A A69C the yeast fitness was no more than 0.5.
A43U C49U C62U showed a yeast fitness of 0.79.
With A43U C55A C66U the yeast fitness was 0.6.
Variant A43U C55A G68C A69U has a yeast fitness of no more than 0.5.
With A43U C55G the yeast fitness was 0.537.
Variant A43U C55U C66U has a yeast fitness of 0.619.
A43U C60A gave a yeast fitness of 0.59.
Work on A43U C60A C62U yielded a yeast fitness of 0.65.
A43U C60G C62G showed a yeast fitness of no more than 0.5.
A43U C60G C62U showed a yeast fitness of 0.839.
Variant A43U C60G U64A has a yeast fitness of 0.679.
Variant A43U C61A A65U has a yeast fitness of no more than 0.5.
Work on A43U C61G C62A yielded a yeast fitness of 0.581.
A43U C61G C62U G68A A69C gave a yeast fitness of no more than 0.5.
With A43U C62A the yeast fitness was 0.702.
Work on A43U C62U A70C yielded a yeast fitness of 0.637.
Variant A43U C62U G63A has a yeast fitness of 0.823.
A43U C66U gave a yeast fitness of 0.829.
A43U G48A C60A showed a yeast fitness of 0.586.
A43U G48A G56C A57U gave a yeast fitness of 0.693.
In the case of A43U G48C, the yeast fitness is reported as 0.922.
With A43U G48C C60G the yeast fitness was no more than 0.5.
Work on A43U G48C C60G G63A yielded a yeast fitness of no more than 0.5.
Work on A43U G50A yielded a yeast fitness of 0.796.
With A43U G50A G68A the yeast fitness was no more than 0.5.
A43U G50C showed a yeast fitness of 0.812.
With A43U G50C C60A the yeast fitness was no more than 0.5.
Work on A43U G52A A69U yielded a yeast fitness of no more than 0.5.
A43U G52C C62A gave a yeast fitness of no more than 0.5.
With A43U G56A the yeast fitness was 0.96.
For A43U G56A G63A, the yeast fitness was 0.773.
Work on A43U G58U yielded a yeast fitness of 0.694.
A43U G63C showed a yeast fitness of 0.589.
Work on A43U G67A A69U yielded a yeast fitness of 0.548.
Variant A43U U47C has a yeast fitness of 0.899.
Work on A43U U47C C55A A65U A70G yielded a yeast fitness of no more than 0.5.
Variant A43U U47G U53G has a yeast fitness of 0.519.
A43U U53A A69C showed a yeast fitness of 0.614.
For A43U U54A A57C, the yeast fitness was 0.533.
